We go through one molecule from ChEMBL document CHEMBL4334471, “Discovery of 1,8-disubstituted-[1,2,3]triazolo[4,5-c]quinoline derivatives as a new class of Hippo signaling pathway inhibitors” (Bioorg Med Chem Lett, 2019).

Assay [1] deals with Mitogen-activated protein kinase 11 (Homo sapiens) (UniProt Q15759). The assay is described as follows: Inhibition of recombinant human full length SAPK2b assessed as residual activity at 10 uM using myelin basic protein as substrate incubated for 40 mins in presence of [gamma33P]ATP by scintillation counting based radiometry assay relative to control.
The target of assay [2] is Protein kinase C beta type (Homo sapiens) (UniProt P05771). Nature of the assay: Inhibition of recombinant human PKCbeta2 (2 to end residues) assessed as residual activity at 10 uM using histone H1 as substrate incubated for 40 mins in presence of [gamma33P]ATP by scintillation counting based radiometry assay relative to control.
Assay [3] addresses LIM domain kinase 2 (Homo sapiens) (UniProt P53671). Nature of the assay: Inhibition of recombinant human LIMK2 assessed as residual activity after 10 uM by scintillation counting based radiometry assay relative to control.
Assay [4] has as its target Wee1-like protein kinase (Homo sapiens) (UniProt P30291). Nature of the assay: Inhibition of recombinant human WEE1 (214 to end residues) assessed as residual activity at 10 uM using LSNLYHQGKFLQTFCGSPLYRRR as substrate incubated for 40 mins in presence of [gamma33P]ATP by scintillation counting based radiometry assay relative to control.
Assay [5] deals with Serine/threonine-protein kinase ULK2 (Homo sapiens) (UniProt Q8IYT8). The assay is described as follows: Inhibition of recombinant human ULK2 (1 to 306 residues) assessed as residual activity at 10 uM using casein as substrate incubated for 40 mins in presence of [gamma33P]ATP by scintillation counting based radiometry assay relative to control.
Assay [6] deals with Tyrosine-protein kinase SYK (Homo sapiens) (UniProt P43405). The assay is described as follows: Inhibition of recombinant human full length SYK assessed as residual activity at 10 uM using poly(Glu, Tyr) 4:1 as substrate incubated for 40 mins in presence of [gamma33P]ATP by scintillation counting based radiometry assay relative to control.
For assay [7], the target named is Serine/threonine-protein kinase STK11 (Homo sapiens) (UniProt Q15831). Nature of the assay: Inhibition of recombinant human LKB1 assessed as residual activity at 10 uM using LSNLYHQGKFLQT as substrate after 40 mins in presence of [gamma-33ATP] by scintillation counting based radiometry assay relative to control.
Assay [8] concerns Hepatocyte growth factor receptor (Homo sapiens), P08581 [Y1230C]. Nature of the assay: Inhibition of recombinant human MET A1209G/V1290L/Y1248C mutant (974 to end residues) assessed as residual activity at 10 uM using KKKGQEEEYVFIE as substrate incubated for 40 mins in presence of [gamma-33ATP by scintillation counting based radiometry assay relative to control.
Assay [9] addresses Ephrin type-A receptor 1 (Homo sapiens) (UniProt P21709). Nature of the assay: Inhibition of recombinant human EphA1 (568 to end residues) assessed as residual activity at 10 uM using KKKSPGEYVNIEF as substrate at 40 mins in presence of [gamma-33ATP] by scintillation counting based radiometry assay relative to control.
Assay [10] has as its target SRSF protein kinase 3 (Homo sapiens) (UniProt Q9UPE1). Nature of the assay: Inhibition of recombinant full-length human MSSK1 assessed as residual activity at 10 uM using ERMRPRKRQGSVRRRV as substrate measured after 40 mins in presence of [gamma33P]ATP by scintillation counting based radiometry assay relative to control.
In assay [11] the target is Serine/threonine-protein kinase D3 (Homo sapiens) (UniProt O94806). Nature of the assay: Inhibition of recombinant full-length human PKD3 assessed as residual activity at 10 uM using KKLNRTLSVA as substrate incubated for 40 mins in presence of [gamma33P]ATP by scintillation counting based radiometry assay relative to control.
Assay [12] is filed under the species Mus musculus. The assay is described as follows: Inhibition of mouse ABL1 L782P/G784R/W785L/L786V mutant (27 to end residues) at 10 uM using EAIYAAPFAKKK as substrate incubated for 40 mins in presence of [gamma-33ATP] by scintillation counting based radiometry assay relative to control. Details: scale not given: the % may be the effect or the level left.
The species named for assay [13] is Mus musculus. Nature of the assay: Inhibition of recombinant full length mouse PI3K p110/p85 E545K mutant assessed as residual activity at 10 uM using phosphatidylinositol-4, 5-bisphosphate as substrate incubated for 40 mins in presence of [gamma33P]ATP by scintillation counting based radiometry assay relative to control.
The test system of assay [14] is Serine/threonine-protein kinase Sgk2 (Homo sapiens), Q9HBY8 [S416D]. The assay is described as follows: Inhibition of recombinant human SGK2 S416D mutant (54 to end residues) assessed as residual activity at 10 uM using GRPRTSSFAEGKK as substrate incubated for 40 mins in presence of [gamma33P]ATP by scintillation counting based radiometry assay relative to control.

Assay [15] has as its target Mitogen-activated protein kinase kinase kinase kinase 5 (Homo sapiens) (UniProt Q9Y4K4). Nature of the assay: Inhibition of recombinant human MAP4K5 assessed as residual activity at 10 uM using myelin basic protein as substrate incubated for 40 mins in presence of [gamma-33ATP by scintillation counting based radiometry assay relative to control.
Assay [16] has as its target Serine/threonine-protein kinase LATS1 (Homo sapiens, UniProt O95835). Nature of the assay: Binding affinity to recombinant human LATS1 (Q678 to V1130 residues) expressed in bacterial expression system assessed as dissociation constant by Kinomescan method. The method, boiled down: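 KINOMEscan competition binding assay. Kinase bound at each concentration of test compound was quantified by qPCR and plotted against log10 compound concentration to derive Kd.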

Assay [17] addresses Serine/threonine-protein kinase ULK1 (Homo sapiens) (UniProt O75385). The assay is described as follows: Inhibition of recombinant human ULK1 (1 to 314 residues) assessed as residual activity at 10 uM using casein as substrate incubated for 40 mins in presence of [gamma33P]ATP by scintillation counting based radiometry assay relative to control.
Assay [18] concerns the target STE20-like serine/threonine-protein kinase (Homo sapiens) (UniProt Q9H2G2). The assay is described as follows: Inhibition of recombinant human SLK (1 to 373 residues) assessed as residual activity at 10 uM using RLGRDKYKTLRQIRQ as substrate incubated for 40 mins in presence of [gamma33P]ATP by scintillation counting based radiometry assay relative to control.
In assay [19] the target is Cyclin-dependent kinase 5/CDK5 activator 1 (Homo sapiens) (UniProt Q00535+Q15078). The assay is described as follows: Inhibition of recombinant full length human CDK5/p25 assessed as residual activity at 10 uM using histone H1 as substrate incubated for 40 mins in presence of [gamma-33ATP] by scintillation counting based radiometry assay relative to control. It is filed as protein-complex assay.

For a further assay, the species on record is Homo sapiens. The assay is described as follows: Inhibition of recombinant human full length PI3K p120gamma R459Q mutant assessed as residual activity at 10 uM using phosphatidylinositol-4, 5-bisphosphate as substrate incubated for 40 mins in presence of [gamma33P]ATP by scintillation counting based radiometry assay relative to control.
Assay [20] addresses Calcium/calmodulin-dependent protein kinase type 1B (Homo sapiens) (UniProt Q6P2M8). Nature of the assay: Inhibition of recombinant full length human CaMKIbeta assessed as residual activity at 10 uM using KKLRRTLSFAEP as substrate incubated for 40 mins in presence of [gamma-33ATP] by scintillation counting based radiometry assay relative to control.

Each structure is given as a SMILES string.

LIM domain kinase 2 (Homo sapiens), sequence (P53671 whole entry, looked up, the tested form may be a part): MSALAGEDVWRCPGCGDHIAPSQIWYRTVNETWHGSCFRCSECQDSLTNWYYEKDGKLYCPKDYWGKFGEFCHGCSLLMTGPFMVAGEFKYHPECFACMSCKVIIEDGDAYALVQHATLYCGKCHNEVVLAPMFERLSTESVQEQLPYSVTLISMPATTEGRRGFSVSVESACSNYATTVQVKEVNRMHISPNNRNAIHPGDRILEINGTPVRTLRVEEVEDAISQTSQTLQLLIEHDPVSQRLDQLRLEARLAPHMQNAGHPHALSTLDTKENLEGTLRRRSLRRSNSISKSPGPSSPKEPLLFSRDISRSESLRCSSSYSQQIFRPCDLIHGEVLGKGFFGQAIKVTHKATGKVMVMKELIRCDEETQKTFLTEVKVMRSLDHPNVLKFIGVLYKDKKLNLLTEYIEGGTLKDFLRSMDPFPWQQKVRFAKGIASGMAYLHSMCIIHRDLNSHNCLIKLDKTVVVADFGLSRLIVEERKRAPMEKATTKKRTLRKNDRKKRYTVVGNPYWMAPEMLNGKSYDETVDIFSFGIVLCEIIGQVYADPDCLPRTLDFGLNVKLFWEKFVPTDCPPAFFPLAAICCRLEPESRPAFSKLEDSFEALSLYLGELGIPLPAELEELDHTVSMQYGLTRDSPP
Mitogen-activated protein kinase kinase kinase kinase 5 (Homo sapiens), sequence (Q9Y4K4 whole entry, looked up, the tested form may be a part): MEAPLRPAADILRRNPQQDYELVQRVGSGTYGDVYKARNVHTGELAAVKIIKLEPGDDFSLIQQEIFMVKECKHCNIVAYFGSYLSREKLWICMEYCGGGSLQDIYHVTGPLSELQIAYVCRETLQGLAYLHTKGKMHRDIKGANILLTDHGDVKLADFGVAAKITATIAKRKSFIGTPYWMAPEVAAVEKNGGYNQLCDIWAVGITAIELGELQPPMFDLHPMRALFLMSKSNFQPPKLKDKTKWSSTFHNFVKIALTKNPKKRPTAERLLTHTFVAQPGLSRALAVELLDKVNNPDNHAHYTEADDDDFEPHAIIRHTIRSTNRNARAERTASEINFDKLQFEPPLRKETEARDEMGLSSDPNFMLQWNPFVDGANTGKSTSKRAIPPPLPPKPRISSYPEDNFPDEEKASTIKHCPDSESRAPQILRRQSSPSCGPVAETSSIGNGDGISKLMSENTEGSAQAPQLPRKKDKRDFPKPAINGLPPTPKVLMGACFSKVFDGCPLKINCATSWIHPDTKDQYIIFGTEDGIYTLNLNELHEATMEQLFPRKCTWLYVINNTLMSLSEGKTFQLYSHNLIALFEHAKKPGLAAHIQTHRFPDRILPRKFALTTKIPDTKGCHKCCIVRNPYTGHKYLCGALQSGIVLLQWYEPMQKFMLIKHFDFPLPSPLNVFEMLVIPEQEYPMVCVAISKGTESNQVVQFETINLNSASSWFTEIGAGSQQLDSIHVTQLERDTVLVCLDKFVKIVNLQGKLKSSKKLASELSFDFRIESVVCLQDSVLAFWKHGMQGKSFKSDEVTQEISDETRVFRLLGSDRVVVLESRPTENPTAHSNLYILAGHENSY
SRSF protein kinase 3 (Homo sapiens), sequence (Q9UPE1 whole entry): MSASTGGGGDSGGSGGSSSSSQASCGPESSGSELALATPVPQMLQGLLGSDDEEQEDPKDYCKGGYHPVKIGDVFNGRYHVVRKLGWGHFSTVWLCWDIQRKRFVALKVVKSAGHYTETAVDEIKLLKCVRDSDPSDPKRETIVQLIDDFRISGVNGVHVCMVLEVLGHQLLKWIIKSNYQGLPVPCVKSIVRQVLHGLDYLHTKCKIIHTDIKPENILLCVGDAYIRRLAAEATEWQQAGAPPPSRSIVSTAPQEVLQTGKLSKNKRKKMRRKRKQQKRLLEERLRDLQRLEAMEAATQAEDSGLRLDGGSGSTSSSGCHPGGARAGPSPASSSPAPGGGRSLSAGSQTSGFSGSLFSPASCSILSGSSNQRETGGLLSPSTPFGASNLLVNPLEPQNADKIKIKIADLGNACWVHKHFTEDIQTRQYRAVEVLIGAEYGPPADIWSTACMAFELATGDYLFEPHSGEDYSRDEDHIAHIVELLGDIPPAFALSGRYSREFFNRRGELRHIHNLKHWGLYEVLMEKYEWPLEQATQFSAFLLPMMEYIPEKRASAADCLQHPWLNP
Serine/threonine-protein kinase STK11 (Homo sapiens), sequence (Q15831 whole entry): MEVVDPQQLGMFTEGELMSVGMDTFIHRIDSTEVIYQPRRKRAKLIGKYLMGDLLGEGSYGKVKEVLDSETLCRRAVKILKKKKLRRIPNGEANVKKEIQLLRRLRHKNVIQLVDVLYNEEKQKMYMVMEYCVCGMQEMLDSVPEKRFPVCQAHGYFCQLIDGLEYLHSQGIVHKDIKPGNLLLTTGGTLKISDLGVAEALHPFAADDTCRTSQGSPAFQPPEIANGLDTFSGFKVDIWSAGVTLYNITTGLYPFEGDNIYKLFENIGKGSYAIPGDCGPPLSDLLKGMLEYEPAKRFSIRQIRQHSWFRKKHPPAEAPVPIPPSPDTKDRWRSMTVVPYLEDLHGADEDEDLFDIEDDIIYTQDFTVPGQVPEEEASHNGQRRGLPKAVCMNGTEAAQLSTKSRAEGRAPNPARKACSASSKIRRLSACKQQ
Serine/threonine-protein kinase Sgk2 (Homo sapiens), Q9HBY8 [S416D], sequence (Q9HBY8 1-367 with tags or gaps S416D): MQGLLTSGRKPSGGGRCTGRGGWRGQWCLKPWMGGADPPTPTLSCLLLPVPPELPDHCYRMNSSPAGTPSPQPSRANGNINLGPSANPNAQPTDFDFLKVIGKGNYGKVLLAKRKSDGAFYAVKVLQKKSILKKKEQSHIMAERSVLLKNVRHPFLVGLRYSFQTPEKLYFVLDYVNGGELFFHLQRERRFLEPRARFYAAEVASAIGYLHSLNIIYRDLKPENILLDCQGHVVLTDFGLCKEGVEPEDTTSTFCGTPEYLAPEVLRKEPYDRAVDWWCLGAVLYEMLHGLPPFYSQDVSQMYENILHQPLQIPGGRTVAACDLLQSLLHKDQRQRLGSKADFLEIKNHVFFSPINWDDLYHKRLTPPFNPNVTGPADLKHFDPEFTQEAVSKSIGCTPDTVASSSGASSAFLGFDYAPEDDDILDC
Serine/threonine-protein kinase D3 (Homo sapiens), sequence (O94806 whole entry): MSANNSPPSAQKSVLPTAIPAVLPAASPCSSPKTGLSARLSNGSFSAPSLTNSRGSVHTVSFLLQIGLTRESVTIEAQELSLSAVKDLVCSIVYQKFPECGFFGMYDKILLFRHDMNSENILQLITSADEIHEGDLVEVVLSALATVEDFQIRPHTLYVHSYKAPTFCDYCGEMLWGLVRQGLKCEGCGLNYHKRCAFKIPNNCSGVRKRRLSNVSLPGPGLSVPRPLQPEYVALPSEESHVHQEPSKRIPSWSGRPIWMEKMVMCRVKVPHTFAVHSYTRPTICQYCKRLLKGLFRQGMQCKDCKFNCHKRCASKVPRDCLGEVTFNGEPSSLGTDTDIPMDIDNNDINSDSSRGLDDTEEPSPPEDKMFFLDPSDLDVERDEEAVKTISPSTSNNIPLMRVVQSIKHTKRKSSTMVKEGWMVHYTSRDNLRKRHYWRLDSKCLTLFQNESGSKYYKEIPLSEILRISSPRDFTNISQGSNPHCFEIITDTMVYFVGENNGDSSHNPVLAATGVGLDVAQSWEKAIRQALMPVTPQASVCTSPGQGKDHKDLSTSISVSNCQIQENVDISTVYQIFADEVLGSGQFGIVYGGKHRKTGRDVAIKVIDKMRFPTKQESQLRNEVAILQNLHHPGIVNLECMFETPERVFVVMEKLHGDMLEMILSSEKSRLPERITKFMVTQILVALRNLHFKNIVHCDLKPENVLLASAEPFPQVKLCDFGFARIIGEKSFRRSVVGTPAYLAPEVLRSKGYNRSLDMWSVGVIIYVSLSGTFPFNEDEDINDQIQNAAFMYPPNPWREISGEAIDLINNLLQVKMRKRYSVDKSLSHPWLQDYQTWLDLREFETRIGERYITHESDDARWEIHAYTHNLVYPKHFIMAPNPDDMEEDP
Ephrin type-A receptor 1 (Homo sapiens), sequence (P21709 whole entry): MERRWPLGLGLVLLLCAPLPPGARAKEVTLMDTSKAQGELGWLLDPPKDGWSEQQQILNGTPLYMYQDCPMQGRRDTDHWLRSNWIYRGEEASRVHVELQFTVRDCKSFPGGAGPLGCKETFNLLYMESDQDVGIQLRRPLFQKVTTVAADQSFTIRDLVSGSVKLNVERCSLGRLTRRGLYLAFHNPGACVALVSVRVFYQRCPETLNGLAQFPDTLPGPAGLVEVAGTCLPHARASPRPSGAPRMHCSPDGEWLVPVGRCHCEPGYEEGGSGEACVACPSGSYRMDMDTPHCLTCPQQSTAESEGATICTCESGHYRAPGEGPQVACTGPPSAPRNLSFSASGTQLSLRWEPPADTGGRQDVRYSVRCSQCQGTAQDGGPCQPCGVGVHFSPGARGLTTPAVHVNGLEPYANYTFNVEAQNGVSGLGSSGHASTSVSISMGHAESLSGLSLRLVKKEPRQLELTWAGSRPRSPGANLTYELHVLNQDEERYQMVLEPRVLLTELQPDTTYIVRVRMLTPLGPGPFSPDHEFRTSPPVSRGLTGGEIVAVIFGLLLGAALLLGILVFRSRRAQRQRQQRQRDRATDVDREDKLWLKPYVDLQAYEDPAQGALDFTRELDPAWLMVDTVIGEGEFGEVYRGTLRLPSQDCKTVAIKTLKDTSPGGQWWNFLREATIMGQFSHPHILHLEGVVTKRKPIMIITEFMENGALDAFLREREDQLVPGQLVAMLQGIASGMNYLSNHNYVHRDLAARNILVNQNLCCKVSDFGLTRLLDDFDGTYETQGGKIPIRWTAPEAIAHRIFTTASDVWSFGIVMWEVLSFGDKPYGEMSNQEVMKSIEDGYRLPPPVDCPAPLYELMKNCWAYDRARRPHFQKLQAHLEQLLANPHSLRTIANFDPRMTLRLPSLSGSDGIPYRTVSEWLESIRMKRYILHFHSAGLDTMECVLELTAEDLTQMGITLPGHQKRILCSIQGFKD

Broadly, the Kd is the equilibrium constant for the complex coming apart. On to `C[C@@H](c1ccccc1)n1nnc2cnc3ccc(-c4cnc5[nH]ccc5c4)cc3c21`, for which the Activity in assay [1] worked out at 93%; in assay [2] it was 93%; in assay [3] it was 56%; in [4] it was 101%; in assay [5] it was 98%; in assay [6], 41%. In addition, the Activity amounted to 91% in assay [7]; 49% in assay [8]; 91% in assay [9]; 69% in [10]; 53% in assay [11]; 0% in the assay listed under Mus musculus [12]. The Activity in the assay filed under Mus musculus [13] came out at 1%; in assay [14] it was 36%; in assay [15] it was 62%; in assay [17] it was 91%; in assay [18], 75%; in assay [19], 93%. For the same molecule, the Activity in the assay listed under Homo sapiens was 16%; in assay [20], 67%. Also, in assay [16], the dissociation constant (Kd) is > 10 µM.
